# Activity calls are given as the source filed them. No cut-off for these calls is given here.
# Experiments:
# Mus musculus [1] = test: Effect on liver histology in GalN/LPS-induced ICR mouse FHF model assessed as inhibition of increase in inflammatory cell infiltration at 100 mg/kg, ip administered 1 hr prior to GalN/LPS challenge measured after 6 hrs by hematoxylin/eosin staining-based assay; assay type: functional, organism-based; design: dose 100 mg/kg
# Mus musculus [2] = test: Effect on serum TNF-alpha level in ICR mouse at 100 mg/kg, ip by ELISA (reference value: 14.1 +/- 1.1 pg/ml); assay type: ADME, organism-based; design: dose 100 mg/kg, route intraperitoneal; conditions: in vivo
# Mus musculus [3] = test: Hepatoprotective effect in GalN/LPS-induced ICR mouse FHF model assessed as serum TNF-alpha level at 100 mg/kg, ip administered 1 hr prior to GalN/LPS challenge measured after 6 hrs by ELISA (reference value: 78.9 +/- 14.9 pg/ml); assay type: functional; conditions: route intraperitoneal
# Mus musculus [4] = test: Effect on serum IL-6 level in ICR mouse at 100 mg/kg, ip by ELISA (reference value: 96.7 +/- 4.9 pg/ml); assay type: ADME, organism-based; design: dose 100 mg/kg, route intraperitoneal; conditions: in vivo
# Mus musculus [5] = test: Hepatoprotective effect in GalN/LPS-induced ICR mouse FHF model assessed as serum TNF-alpha level at 100 mg/kg, ip administered 1 hr prior to GalN/LPS challenge measured after 6 hrs by ELISA (reference value: 605.8 +/- 96.8 pg/ml); assay type: functional; conditions: route intraperitoneal
# Mus musculus [6] = test: Hepatoprotective effect in GalN/LPS-induced ICR mouse FHF model assessed as reduction in TLR4 protein expression at 100 mg/kg, ip administered 1 hr prior to GalN/LPS challenge measured after 6 hrs by Western blotting analysis relative to control; assay type: functional, organism-based; design: dose 100 mg/kg
# In short: (§1)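 Livers from ICR mice given 100 mg/kg ip (5% DMSO−saline) 1 h before GalN 800 mg/kg/LPS 40 μg/kg, harvested at 6 h. Western blot: 20 μg liver homogenate protein (nuclear extracts for NF-κB), 10−17% SDS-PAGE, PVDF, blocked in 5% milk or BSA, primary antibody overnight at 4 °C, ECL detection; phospho versus total MAPKs; n = 8−10.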
# Mus musculus [7] = test: Hepatoprotective effect in GalN/LPS-induced ICR mouse FHF model assessed as reduction in NF-kappaB protein expression at 100 mg/kg, ip administered 1 hr prior to GalN/LPS challenge measured after 6 hrs by Western blotting analysis relative to control; assay type: functional, organism-based; design: dose 100 mg/kg; in short: as §1
# Mus musculus [8] = test: Hepatoprotective effect in GalN/LPS-induced ICR mouse FHF model assessed as reduction in p38 phosphorylation at 100 mg/kg, ip administered 1 hr prior to GalN/LPS challenge measured after 6 hrs by Western blotting analysis relative to control; assay type: functional, organism-based; design: dose 100 mg/kg; in short: as §1
# Mus musculus [9] = test: Hepatoprotective effect in GalN/LPS-induced ICR mouse FHF model assessed as reduction in ERK phosphorylation at 100 mg/kg, ip administered 1 hr prior to GalN/LPS challenge measured after 6 hrs by Western blotting analysis relative to control; assay type: functional, organism-based; design: dose 100 mg/kg; in short: as §1
# Mus musculus [10] = test: Hepatoprotective effect in GalN/LPS-induced ICR mouse FHF model assessed as reduction in JNK phosphorylation at 100 mg/kg, ip administered 1 hr prior to GalN/LPS challenge measured after 6 hrs by Western blotting analysis relative to control; assay type: functional, organism-based; design: dose 100 mg/kg; in short: as §1
# Mus musculus [11] = test: Induction of autophagic flux in GalN/LPS-induced ICR mouse FHF model assessed as increase in Atg-5 protein expression at 100 mg/kg, ip administered 1 hr prior to GalN/LPS challenge measured after 6 hrs by Western blotting analysis relative to control; assay type: functional, organism-based; design: dose 100 mg/kg; in short: as §1
# Mus musculus [12] = test: Induction of autophagic flux in GalN/LPS-induced ICR mouse FHF model assessed as increase in Atg-7 protein expression at 100 mg/kg, ip administered 1 hr prior to GalN/LPS challenge measured after 6 hrs by Western blotting analysis relative to control; assay type: functional, organism-based; design: dose 100 mg/kg; in short: as §1
# Mus musculus [13] = test: Induction of autophagic flux in GalN/LPS-induced ICR mouse FHF model assessed as increase in LC3-2 protein expression at 100 mg/kg, ip administered 1 hr prior to GalN/LPS challenge measured after 6 hrs by Western blotting analysis relative to control; assay type: functional, organism-based; design: dose 100 mg/kg; in short: as §1
# Mus musculus [14] = test: Induction of autophagic flux in GalN/LPS-induced ICR mouse FHF model assessed as reduction in p62 level at 100 mg/kg, ip administered 1 hr prior to GalN/LPS challenge measured after 6 hrs by Western blotting analysis relative to control; assay type: functional, organism-based; design: dose 100 mg/kg; in short: as §1
# Mus musculus [15] = test: Induction of autophagic flux in GalN/LPS-induced ICR mouse FHF model assessed as […] in Beclin-1 protein expression at 100 mg/kg, ip administered 1 hr prior to GalN/LPS challenge measured after 6 hrs by Western blotting analysis relative to control; assay type: functional, organism-based; design: dose 100 mg/kg; in short: as §1
# Mus musculus [16] = test: Induction of autophagic flux in GalN/LPS-induced ICR mouse FHF model assessed as increase in autophagic vacuoles at 100 mg/kg, ip administered 1 hr prior to GalN/LPS challenge measured after 6 hrs by transmission electron microscopy relative to control; assay type: functional, organism-based; design: dose 100 mg/kg
# In short: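 Mice given 100 mg/kg ip 1 h before GalN (800 mg/kg)/LPS (40 μg/kg); liver fixed at 6 h in 2.5% glutaraldehyde, 1% formaldehyde, 100 mM sodium phosphate pH 7.2; ultrathin 60−70 nm sections counterstained with uranyl acetate and lead citrate, autophagic vacuoles counted by transmission electron microscopy; n = 8−10.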
# Hepatocyte = test: Hepatoprotective effect in primary hepatocytes (unknown origin); assay type: functional, cell-based
# Mus musculus [17] = test: Hepatoprotective effect in ip dosed GalN/LPS-induced ICR mouse FHF model assessed as survival rate administered 1 hr prior to GalN/LPS challenge measured up to 24 hrs; assay type: functional, organism-based
# In short: (§2)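 Male 6-week-old ICR mice (24−26 g), fasted 18 h with water allowed. Vehicle (5% DMSO−saline) or drug suspended in it (25, 50, 100 mg/kg) given ip 1 h before ip GalN (800 mg/kg) plus LPS (40 μg/kg, E. coli O111:B4) in PBS. Survival was monitored over 24 h after the challenge. There were 10 mice per group.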
# Mus musculus [18] = test: Hepatoprotective effect in GalN/LPS-induced ICR mouse FHF model assessed as survival rate at 100 mg/kg, ip administered 1 hr prior to GalN/LPS challenge measured after 24 hrs; assay type: functional; conditions: route intraperitoneal; in short: as §2
# Mus musculus [19] = test: Effect serum ALT level in ICR mouse at 100 mg/kg, ip by spectrophotometry (reference value: 49.6 +/- 9.9 U/L); assay type: ADME, organism-based; design: dose 100 mg/kg, route intraperitoneal; conditions: in vivo
# Mus musculus [20] = test: Hepatoprotective effect in GalN/LPS-induced ICR mouse FHF model assessed as serum ALT level at 25 mg/kg, ip administered 1 hr prior to GalN/LPS challenge measured after 6 hrs by spectrophotometry (reference value: 618.4 +/- 43.7 U/L); assay type: functional; conditions: route intraperitoneal
# Mus musculus [21] = test: Hepatoprotective effect in GalN/LPS-induced ICR mouse FHF model assessed as serum ALT level at 50 mg/kg, ip administered 1 hr prior to GalN/LPS challenge measured after 6 hrs by spectrophotometry (reference value: 618.4 +/- 43.7 U/L); assay type: functional; conditions: route intraperitoneal
# Mus musculus [22] = test: Hepatoprotective effect in GalN/LPS-induced ICR mouse FHF model assessed as serum ALT level at 100 mg/kg, ip administered 1 hr prior to GalN/LPS challenge measured after 6 hrs by spectrophotometry (reference value: 618.4 +/- 43.7 U/L); assay type: functional; conditions: route intraperitoneal
# Mus musculus [23] = test: Toxicity in ICR mouse at 100 mg/kg, ip; assay type: organism-based; design: dose 100 mg/kg, route intraperitoneal; conditions: in vivo
# Mus musculus [24] = test: Effect on liver histology in GalN/LPS-induced ICR mouse FHF model assessed as inhibition of multiple areas of portal inflammation at 100 mg/kg, ip administered 1 hr prior to GalN/LPS challenge measured after 6 hrs by hematoxylin/eosin staining-based assay; assay type: functional, organism-based; design: dose 100 mg/kg
# Mus musculus [25] = test: Effect on liver histology in GalN/LPS-induced ICR mouse FHF model assessed as inhibition of hepatocellular necrosis at 100 mg/kg, ip administered 1 hr prior to GalN/LPS challenge measured after 6 hrs by hematoxylin/eosin staining-based assay; assay type: functional, organism-based; design: dose 100 mg/kg
# Mus musculus [26] = test: Effect on liver histology in ICR mouse at 100 mg/kg, ip after 6 hr by hematoxylin/eosin staining-based assay; conditions: in vivo
structure (smiles),measurement,setting,value
COc1ccc(-c2cc(=O)c3c(O)cc(O)cc3o2)cc1 [ACACETIN],Activity,Mus musculus [1],Active
same,Activity,Mus musculus [2],13.1 pg/mL
same,Activity,Mus musculus [3],27.4 pg/mL
same,Activity,Mus musculus [4],131 pg/mL
same,Activity,Mus musculus [5],27.4 pg/mL
same,Activity,Mus musculus [6],Active
same,Activity,Mus musculus [7],Active
same,Activity,Mus musculus [8],Active
same,Activity,Mus musculus [9],Active
same,Activity,Mus musculus [10],Active
same,Activity,Mus musculus [11],Active
same,Activity,Mus musculus [12],Active
same,Activity,Mus musculus [13],Active
same,Activity,Mus musculus [14],Active
same,Activity,Mus musculus [15],inactive
same,Activity,Mus musculus [16],Active
same,Activity,Hepatocyte,Active
same,Survival,Mus musculus [17],Dose-dependent effect
same,survival at 100 mg/kg,Mus musculus [18],80%
same,Activity,Mus musculus [19],64.4 U/L
same,Activity,Mus musculus [20],520.1 U/L
same,Activity,Mus musculus [21],395.6 U/L
same,Activity,Mus musculus [22],361.3 U/L
same,Activity,Mus musculus [23],Non-toxic
same,Activity,Mus musculus [24],Active
same,Activity,Mus musculus [25],Active
same,Activity,Mus musculus [26],Non-toxic
